Laboratory results as given in ChEMBL document CHEMBL1147090, “Effect of antibiotics on Staphylococcus aureus producing Panton-Valentine leukocidin” (2007).
In brackets after ≈: the same amount, converted by molar mass. Activity calls are given as the source filed them. The calls are words filed in the database; no cut-off is given here.

How the values were obtained:
Staphylococcus aureus [1] = assay: Antibacterial activity against community acquired methicillin-resistant Staphylococcus aureus HT20041010 in Mueller-Hinton medium; format: functional
How it was run: (§1)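 MIC by CLSI-standard broth microdilution, run both in Mueller-Hinton broth and in casein hydrolysate-yeast extract (CCY) medium. Inoculum 5 × 10^5 CFU/ml.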

Staphylococcus aureus [2] = assay: Antibacterial activity against Staphylococcus aureus LUG855 in CCY media; format: functional; how it was run: as §1
Staphylococcus aureus [3] = assay: Antibacterial activity against Staphylococcus aureus LUG855 in Mueller-Hinton medium; format: functional; how it was run: as §1
Staphylococcus aureus [4] = assay: Antibacterial activity against community acquired methicillin-resistant Staphylococcus aureus HT20010734 in Mueller-Hinton medium; format: functional; how it was run: as §1
Staphylococcus aureus [5] = assay: Antibacterial activity against community acquired methicillin-resistant Staphylococcus aureus HT20020488 in Mueller-Hinton medium; format: functional; how it was run: as §1
Staphylococcus aureus [6] = assay: Antibacterial activity against community acquired methicillin-resistant Staphylococcus aureus HT20030203 in Mueller-Hinton medium; format: functional; how it was run: as §1
Staphylococcus aureus [7] = assay: Antibacterial activity against community acquired methicillin-resistant Staphylococcus aureus HT20040332 in Mueller-Hinton medium; format: functional; how it was run: as §1
Staphylococcus aureus [8] = assay: Antibacterial activity against community acquired methicillin-resistant Staphylococcus aureus HT20010734 in CCY medium; format: functional; how it was run: as §1
Staphylococcus aureus [9] = assay: Antibacterial activity against community acquired methicillin-resistant Staphylococcus aureus HT20020488 in CCY medium; format: functional; how it was run: as §1
Staphylococcus aureus [10] = assay: Antibacterial activity against community acquired methicillin-resistant Staphylococcus aureus HT20030203 in CCY media; format: functional; how it was run: as §1
Staphylococcus aureus [11] = assay: Antibacterial activity against community acquired methicillin-resistant Staphylococcus aureus HT20040332 in CCY media; format: functional; how it was run: as §1
Staphylococcus aureus [12] = assay: Antibacterial activity against community acquired methicillin-resistant Staphylococcus aureus HT20041010 in CCY media; format: functional; how it was run: as §1
Staphylococcus aureus [13] = assay: Decrease in Panton-Valentine leukocidin level in Staphylococcus aureus LUG855 in CCY medium; format: functional, organism-based
How it was run: (§2)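 Viable counts by plating diluted broth. Supernatant PVL measured by sandwich ELISA. μg PVL per log10 CFU is expressed as a percentage of the drug-free control. Means ± SD of five (LUG855) or three (clinical isolates) experiments. One-way ANOVA with Dunnett's test.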

Staphylococcus aureus [14] = assay: Decrease in Panton-Valentine leukocidin level in community acquired methicillin-resistant Staphylococcus aureus HT20010734 in CYY medium; format: functional, organism-based; how it was run: as §2
Staphylococcus aureus [15] = assay: Decrease in Panton-Valentine leukocidin level in community acquired methicillin-resistant Staphylococcus aureus HT20020488 in CYY medium; format: functional, organism-based; how it was run: as §2
Staphylococcus aureus [16] = assay: Decrease in Panton-Valentine leukocidin level in community acquired methicillin-resistant Staphylococcus aureus HT20030203 in CYY medium; format: functional, organism-based; how it was run: as §2
Staphylococcus aureus [17] = assay: Decrease in Panton-Valentine leukocidin level in community acquired methicillin-resistant Staphylococcus aureus HT20040332 in CYY medium; format: functional, organism-based; how it was run: as §2
Staphylococcus aureus [18] = assay: Decrease in Panton-Valentine leukocidin level in community acquired methicillin-resistant Staphylococcus aureus HT20041010 in CYY medium; format: functional, organism-based; how it was run: as §2
Staphylococcus aureus [19] = assay: Increase in Panton-Valentine leukocidin level in Staphylococcus aureus LUG855 in CCY medium; format: functional, organism-based; how it was run: as §2
Staphylococcus aureus [20] = assay: Increase in Panton-Valentine leukocidin level in community acquired methicillin-resistant Staphylococcus aureus HT20030203 in CYY medium; format: functional, organism-based; how it was run: as §2
Staphylococcus aureus [21] = assay: Increase in Panton-Valentine leukocidin level in community acquired methicillin-resistant Staphylococcus aureus HT20040332 in CYY medium; format: functional, organism-based; how it was run: as §2
Staphylococcus aureus [22] = assay: Increase in Panton-Valentine leukocidin level in community acquired methicillin-resistant Staphylococcus aureus HT20041010 in CYY medium; format: functional, organism-based; how it was run: as §2
Staphylococcus aureus [23] = assay: Increase in Panton-Valentine leukocidin level in community acquired methicillin-resistant Staphylococcus aureus HT20010734 in CYY medium; format: functional, organism-based; how it was run: as §2

SMILES | MIC (Staphylococcus aureus [1]) [µg/mL] | MIC (Staphylococcus aureus [2]) [µg/mL] | MIC (Staphylococcus aureus [3]) [µg/mL] | MIC (Staphylococcus aureus [4]) [µg/mL] | MIC (Staphylococcus aureus [5]) [µg/mL] | MIC (Staphylococcus aureus [6]) [µg/mL] | MIC (Staphylococcus aureus [7]) [µg/mL] | MIC (Staphylococcus aureus [8]) [µg/mL] | MIC (Staphylococcus aureus [9]) [µg/mL] | MIC (Staphylococcus aureus [10]) [µg/mL] | MIC (Staphylococcus aureus [11]) [µg/mL] | MIC (Staphylococcus aureus [12]) [µg/mL] | Activity (Staphylococcus aureus [13]) | Activity (Staphylococcus aureus [14]) | Activity (Staphylococcus aureus [15]) | Activity (Staphylococcus aureus [16]) | Activity (Staphylococcus aureus [17]) | Activity (Staphylococcus aureus [18]) | other results
CCC[C@@H]1C[C@@H](C(=O)N[C@@H]([C@H]2O[C@H](SC)[C@H](O)[C@@H](O)[C@H]2O)[C@H](C)Cl)N(C)C1 [CLINDAMYCIN] | > 128 | 0.12 (≈ 0.282 µM) | 0.06 (≈ 0.141 µM) | 0.12 (≈ 0.282 µM) | > 128 | 0.12 (≈ 0.282 µM) | > 128 | 0.25 (≈ 0.588 µM) | > 128 | 0.25 (≈ 0.588 µM) | > 128 | > 128 | Dose-dependent effect | Dose-dependent effect | Dose-dependent effect | Dose-dependent effect | Dose-dependent effect | Dose-dependent effect | –
Cc1onc(-c2ccccc2)c1C(=O)N[C@@H]1C(=O)N2[C@@H]1SC(C)(C)[C@@H]2C(=O)O [OXACILLIN] | 32 (≈ 79.7 µM) | 0.06 (≈ 0.149 µM) | 0.12 (≈ 0.299 µM) | 32 (≈ 79.7 µM) | 8 (≈ 19.9 µM) | 32 (≈ 79.7 µM) | 16 (≈ 39.9 µM) | 16 (≈ 39.9 µM) | 8 (≈ 19.9 µM) | 16 (≈ 39.9 µM) | 8 (≈ 19.9 µM) | 16 (≈ 39.9 µM) | – | – | – | – | – | – | Activity (Staphylococcus aureus [19]): Active; Activity (Staphylococcus aureus [20]): Active; Activity (Staphylococcus aureus [21]): Active; Activity (Staphylococcus aureus [22]): Active; Activity (Staphylococcus aureus [23]): Active
CC(=O)O[C@H]1C[C@@]2(C)[C@@H](C[C@@H](O)[C@H]3[C@@]4(C)CC[C@@H](O)[C@@H](C)[C@@H]4CC[C@@]32C)/C1=C(\CCC=C(C)C)C(=O)O [FUSIDIC ACID] | > 128 | < 0.03 | < 0.03 | – | 4 (≈ 7.74 µM) | 0.12 (≈ 0.232 µM) | – | – | 4 (≈ 7.74 µM) | 0.06 (≈ 0.116 µM) | – | 128 (≈ 248 µM) | – | – | – | – | – | – | –
CC(=O)NC[C@H]1CN(c2ccc(N3CCOCC3)c(F)c2)C(=O)O1 [LINEZOLID] | 1 (≈ 2.96 µM) | – | 1 (≈ 2.96 µM) | 0.5 (≈ 1.48 µM) | 0.5 (≈ 1.48 µM) | 1 (≈ 2.96 µM) | 1 (≈ 2.96 µM) | – | – | – | – | – | Dose-dependent effect | Dose-dependent effect | Dose-dependent effect | Dose-dependent effect | Dose-dependent effect | Dose-dependent effect | –
